Test results from ChEMBL document CHEMBL1125477, “Highly potent and selective heptapeptide antagonists of the neurokinin NK-2 receptor” (J Med Chem, 1992).
Square brackets hold non-standard residues; d marks the D form. Peptide text beside a SMILES is read from it. * marks the point of attachment. Nle = CCCC[C@H](N)C(=O)O; Bz = O=C(c1ccccc1)*

Legend:
[1] = biological target: T1, Neuromedin-K receptor (Rattus norvegicus) (UniProt P16177); test: Compound was evaluated for antagonism of contractile response of rat portal vein at Tachykinin receptor 3; format: functional
T1 sequence (whole entry): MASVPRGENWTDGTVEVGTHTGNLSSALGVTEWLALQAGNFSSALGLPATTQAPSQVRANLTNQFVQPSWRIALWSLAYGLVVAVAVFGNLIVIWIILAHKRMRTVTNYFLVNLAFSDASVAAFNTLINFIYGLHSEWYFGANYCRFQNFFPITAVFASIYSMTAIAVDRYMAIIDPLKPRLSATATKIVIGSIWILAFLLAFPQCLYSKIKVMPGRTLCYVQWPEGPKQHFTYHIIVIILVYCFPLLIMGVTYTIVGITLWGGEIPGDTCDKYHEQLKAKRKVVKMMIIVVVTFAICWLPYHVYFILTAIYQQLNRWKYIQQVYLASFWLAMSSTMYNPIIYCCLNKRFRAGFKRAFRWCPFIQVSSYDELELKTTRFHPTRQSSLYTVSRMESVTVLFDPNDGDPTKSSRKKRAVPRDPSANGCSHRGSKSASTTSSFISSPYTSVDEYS
Outline: (§1)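 Everted portal vein from male AHA rats (250–500 g). Contraction to senktide (NK-3). Agonist curves were repeated at least twice before exposure to one antagonist concentration per preparation. Concentration-ratio estimated graphically at the half-maximal level. pK_B = log(CR−1) − log(molar antagonist). Mean ± SE of four to eight tissues.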

[2] = biological target: Substance-P receptor (Cavia porcellus) (UniProt P30547); test: Compound was evaluated for antagonism of contractile response of guinea pig ileum longitudinal smooth muscle (GPI) at Tachykinin receptor 1; format: functional, tissue-based
Outline: (§2)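 Isolated longitudinal smooth muscle of ileum from male Dunkin-Hartley guinea-pigs (300–600 g), killed by concussion and exsanguination. Contraction to SP methyl ester (NK-1 agonist). At least two control agonist curves, then one antagonist concentration per preparation. Concentration-ratio read graphically at half-maximal response. pK_B = log(CR−1) − log[antagonist]. Mean ± SE over four to eight tissues.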

[3] = biological target: T2, Substance-K receptor (Rattus norvegicus) (UniProt P16610); test: Compound was evaluated for antagonism of contractile response of rat colon muscularis mucosae (RC) at Tachykinin receptor 2; format: functional, tissue-based; details: Muscularis mucosa
T2 sequence (whole entry): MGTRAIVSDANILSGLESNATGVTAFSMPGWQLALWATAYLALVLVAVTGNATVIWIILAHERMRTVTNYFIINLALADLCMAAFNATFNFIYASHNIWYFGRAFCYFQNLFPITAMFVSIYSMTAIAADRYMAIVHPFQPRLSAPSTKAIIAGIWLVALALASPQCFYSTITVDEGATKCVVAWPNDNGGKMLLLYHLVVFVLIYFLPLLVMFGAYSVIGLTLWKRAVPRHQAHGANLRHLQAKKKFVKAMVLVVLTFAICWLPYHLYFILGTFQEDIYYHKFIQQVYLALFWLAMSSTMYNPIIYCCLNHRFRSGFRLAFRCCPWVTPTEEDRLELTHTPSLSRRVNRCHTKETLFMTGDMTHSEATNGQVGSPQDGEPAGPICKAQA
Outline: (§3)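 Colon muscularis mucosae from male AHA rats (250–500 g), killed by concussion and exsanguination. Contraction to neurokinin A (NK-2). At least two control agonist curves, then a single antagonist concentration per tissue. Equiactive agonist concentration-ratio taken at half-maximal response. pK_B = log(CR−1) − log[antagonist]. Mean ± SE over four to eight preparations.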

[4] = biological target: Substance-P receptor (Cavia porcellus) (UniProt P30547); test: Compound was evaluated for antagonism of contractile response of guinea pig ileum longitudinal smooth muscle (GPI) at tachykinin receptor 1; format: functional, tissue-based; outline: as §2
[5] = biological target: T2, Substance-K receptor (Rattus norvegicus); test: Compound was evaluated for antagonism of contractile response of rat colon muscularis mucosae (RC) at tachykinin receptor 2; format: functional, tissue-based; details: Muscularis mucosa; outline: as §3
[6] = biological target: T1, Neuromedin-K receptor (Rattus norvegicus); test: Compound was evaluated for antagonism of contractile response of rat portal vein at tachykinin receptor 3; format: functional; outline: as §1

Sequence of Substance-P receptor (Cavia porcellus) (P30547 whole entry): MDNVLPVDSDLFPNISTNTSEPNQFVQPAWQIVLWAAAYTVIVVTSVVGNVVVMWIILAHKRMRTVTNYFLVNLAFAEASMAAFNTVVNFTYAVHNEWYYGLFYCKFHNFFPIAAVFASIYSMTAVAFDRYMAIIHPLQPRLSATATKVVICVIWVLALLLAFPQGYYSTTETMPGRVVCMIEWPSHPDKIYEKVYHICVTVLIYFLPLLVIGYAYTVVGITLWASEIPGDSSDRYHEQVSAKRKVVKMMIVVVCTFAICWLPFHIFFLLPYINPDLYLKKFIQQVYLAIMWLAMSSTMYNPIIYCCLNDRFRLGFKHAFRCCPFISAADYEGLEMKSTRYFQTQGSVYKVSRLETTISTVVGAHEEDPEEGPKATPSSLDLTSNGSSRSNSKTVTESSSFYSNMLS

| Compound | pKB [1] | pKB [2] | pKB [3] | pKB [4] | pKB [5] | pKB [6] |
| --- | --- | --- | --- | --- | --- | --- |
| CCCC[C@H](NC(=O)[C@@H]1CCCN1C(=O)[C@H]1CCCN1C(=O)[C@H](Cc1ccccc1)NC(=O)[C@@H](Cc1c[nH]c2ccccc12)NC(=O)[C@H](C)NC(=O)[C@H](C)NC(=O)c1ccccc1)C(N)=O (Bz-AA[dW]F[dP]P[Nle]-NH2) | 6 | 6.4 | 9.6 |  |  |  |
| CCCC[C@H](NC(=O)[C@@H]1CCCN1C(=O)[C@H]1CCCN1C(=O)[C@H](Cc1ccccc1)NC(=O)[C@@H](Cc1c[nH]c2ccccc12)NC(=O)[C@H](C)NC(=O)[C@H](CCC(N)=O)NC(=O)c1ccccc1)C(N)=O | 5.6 | 6.6 | 8.8 |  |  |  |
| CCCC[C@H](NC(=O)[C@@H]1CCCN1C(=O)[C@H]1CCCN1C(=O)[C@H](Cc1ccccc1)NC(=O)[C@@H](Cc1c[nH]c2ccccc12)NC(=O)[C@H](C)NC(=O)[C@H](C)NC(=O)OC(C)(C)C)C(N)=O | 4.7 | 5.5 | 9.3 |  |  |  |

The next lines start with the values.

| pKB [1] | pKB [2] | pKB [3] | pKB [4] | pKB [5] | pKB [6] | Compound |
| --- | --- | --- | --- | --- | --- | --- |
|  |  |  | < 4.6 | < 4.6 | < 4.6 | CCCC[C@H](NC(=O)[C@@H]1CCCN1C(=O)[C@H]1CCCN1C(=O)[C@H](Cc1ccccc1)NC(=O)[C@H](Cc1ccccc1)NC(=O)[C@H](C)NC(=O)[C@@H](N)CCCN=C(N)N)C(N)=O |
|  |  |  | 4.7 | 5.9 | < 4.6 | CCCC[C@H](NC(=O)[C@@H]1CCCN1C(=O)[C@H]1CCCN1C(=O)[C@H](Cc1ccccc1)NC(=O)[C@@H](Cc1c[nH]c2ccccc12)NC(=O)[C@H](C)NC(=O)[C@@H](N)CCCN=C(N)N)C(N)=O |
| 5.1 | 5.6 | 7.9 |  |  |  | CCCC[C@H](NC(=O)[C@@H]1CCCN1C(=O)[C@H]1CCCN1C(=O)[C@H](Cc1ccccc1)NC(=O)[C@@H](Cc1c[nH]c2ccccc12)NC(=O)[C@H](C)NC(=O)[C@H](CCC(N)=O)NC(=O)OC(C)(C)C)C(N)=O |
